High-throughput results: PubChem BioAssay, Johns Hopkins Ion Channel Center
Shown are actives, neighbours in structure and some others; about 3.8% of the full set was active somewhere.
KCNK3 inh – human KCNK3 channel inhibition, primary screen. hit rate 0.84% among 340,000. B-score at 10 µM. O14649. AID 602410. CHO-KCNK3 thallium flux, FluxOR fluorescence; hits give low values;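 active means B-score under library mean minus 4 SD, starting fluorescence ratio at most library mean plus 5 SD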;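 further: more negative B-score means stronger inhibition of thallium flux through KCNK3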
hERG rescue – shields human hERG channel from block by proarrhythmic agents; CHO-hERG, FluxOR thallium flux, dofetilide IC70 present; activation (rescue from dofetilide block), less the hit threshold, % at 10 µM; hit rate 0.51% among 310,000;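 active means activation above the mean of controls blocked by dofetilide plus 5 SD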;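 further: thallium influx through hERG after potassium depolarization seen as dye fluorescence rise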
Kir21 inh – Kir2.1 (mouse) channel inhibition; HEK293-Kir2.1, FluxOR thallium flux fluorescence; hits give low values; B-score at 10 µM; hit rate 0.85% among 310,000; AID 1672;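 active means fluorescence ratio B-score at or below minus 3 SD of library scores, with starting-brightness B-score within 2 SD, cut at about -4.2 in these data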;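 further: channel flux triggered by added potassium and thallium sulfate stimulus; B-score of peak minus minimum fluorescence over baseline after thallium stimulus; more negative B-score means stronger Kir2.1 block with less thallium influx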
Target sequence (P35561 whole entry, looked up): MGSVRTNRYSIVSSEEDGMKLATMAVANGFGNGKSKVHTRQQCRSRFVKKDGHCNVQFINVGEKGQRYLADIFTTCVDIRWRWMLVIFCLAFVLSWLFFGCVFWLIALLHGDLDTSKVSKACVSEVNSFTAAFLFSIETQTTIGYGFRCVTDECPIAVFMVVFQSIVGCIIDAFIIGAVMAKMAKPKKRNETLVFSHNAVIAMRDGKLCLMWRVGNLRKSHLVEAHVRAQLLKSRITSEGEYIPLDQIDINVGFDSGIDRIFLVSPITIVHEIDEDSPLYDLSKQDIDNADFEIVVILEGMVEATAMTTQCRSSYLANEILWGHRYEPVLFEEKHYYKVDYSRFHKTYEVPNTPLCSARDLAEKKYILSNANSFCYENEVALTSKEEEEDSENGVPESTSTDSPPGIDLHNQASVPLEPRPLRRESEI
KCNK9 inh – inhibitors of human KCNK9 two-pore domain potassium channel; Q9NPC2; HEK293 KCNK9, FluxOR thallium flux fluorescence; hits give low values; B-score at 10 µM; hit rate 1.2% among 310,000; AID 488922;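 active means ratio B-score over 3 SD below the library mean, with starting fluorescence within 5 SD of its mean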;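 further: negative B-score means less thallium flux so channel inhibition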
KCNQ1 block – human KCNQ1 channel inhibition. P51787. CHO-K1 KCNQ1, FluxOR thallium flux fluorescence; hits give high values. B-score at 10 µM. hit rate 1.3% among 310,000;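 active means compounds whose thallium flux B-score, printed positive for inhibition, exceeds three library SD while starting fluorescence stays within three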;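 further: channel opened by potassium depolarization with thallium stimulus after 20 min compound exposure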
KCNQ1 act – human KCNQ1 channel potentiation or activation; P51787; CHO-K1 KCNQ1, thallium flux FluxOR fluorescence; hits give high values; B-score at 10 µM; hit rate 0.35% among 310,000; AID 2648;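 active means fluorescence ratio B-score, a plate-corrected score, at least three library SD, with initial intensity B-score within 5 SD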
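Assay system: CHO-K1 cells stably expressing KCNQ1. Medium: assay buffer for compound exposure, DMSO matched across wells. Timing: 37 °C overnight plating, 90-min dark dye load, 20-min compound pretreatment. Signal: kinetic FluxOR fluorescence, 10 s baseline plus 110 s post-stimulus.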
KCNK9 inh conf – confirmation of human KCNK9 potassium channel inhibitors | inhibition, % at 10 µM | HEK293 KCNK9 cells, FluxOR thallium flux fluorescence | hit rate 43% among 4,900 | AID 492992 | shares compounds with KCNK9 inh;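 active means thallium signal inhibited by more than 5 SD of the compound-free buffer control wells, on both duplicate plates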
Kir2-1 spec – selectivity of KCNK9 modulators against mouse Kir2.1; Kir2.1 cells, FluxOR thallium flux fluorescence; inhibition, % at 10 µM; shares compounds with KCNK9 inh; hit rate 4% among 4,900; AID 492993;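 active means thallium signal drop more than 5 SD beyond the mean of the no-compound control wells, seen in both duplicate plates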;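 further: signal is fluorescence rise after thallium addition divided by baseline fluorescence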
KCNK9 uninduced – second check of KCNK9 modulator effects in non-induced HEK293 cells | shares compounds with KCNK9 inh | FluxOR thallium flux | inhibition, % at 10 µM | hit rate 40% among 4,900 | AID 492997;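 active means thallium signal drop beyond 5 SD of the untreated control mean, on both duplicate plates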
Each line names hits and unclear results; the compound was inactive in the other large screens (follow-up assays come after a bar, where shown).

CCOC(=O)C1(Cc2ccccc2C#N)CCCCC1=O (configuration not stated)	none (no result: hERG rescue, Kir21 inh, KCNK9 inh, KCNQ1 block, KCNQ1 act)
CCN1/C(=C/c2sc(-c3ccccc3C)c[n+]2C)Sc2ccccc21	KCNK3 inh -10, Kir21 inh -7.6, KCNK9 inh -13, KCNQ1 block 11 | KCNK9 inh conf 69% | Kir2-1 spec 64% | KCNK9 uninduced 28%
CN1CCN(C2Cc3ccc(F)cc3Sc3cc(F)c(Cl)cc32)CC1 (configuration not stated)	none
O=C(NCC(c1ccco1)N1CCc2ccccc2C1)c1cccc(Br)c1 (configuration not stated)	KCNK9 inh -12 | KCNK9 inh conf inactive | Kir2-1 spec inactive | KCNK9 uninduced 26%
CN(c1ccccc1)S(=O)(=O)c1cccc(NC(=O)COc2ccccc2)c1	none (no result: hERG rescue, Kir21 inh, KCNK9 inh, KCNQ1 block, KCNQ1 act)
CC(c1cccs1)N(C(=O)Nc1ccccc1)C1CCCCC1 (configuration not stated)	none | KCNK9 inh conf inactive | Kir2-1 spec inactive | KCNK9 uninduced inactive
Cc1ccc(-c2ccc(C(=O)Nc3ccccc3)o2)c2ccccc12	KCNQ1 block 6 | KCNK9 inh conf inactive | Kir2-1 spec inactive | KCNK9 uninduced inactive
CN(C)C1=NCCN1CC1CCCCC1	none (no result: hERG rescue, Kir21 inh, KCNK9 inh, KCNQ1 block, KCNQ1 act)
CCC(C)(C)n1nnnc1C(c1ccc(O)c(OC)c1)N1CCN(c2nc3ccccc3s2)CC1 (configuration not stated)	KCNK9 inh -15 | KCNK9 inh conf 46% | Kir2-1 spec inactive | KCNK9 uninduced 28%
CC1Nc2ncnc(N3CCc4ccccc4C3)c2N(Cc2ccc(Br)cc2)C1=O (configuration not stated)	KCNK9 inh -11 | KCNK9 inh conf 31% | Kir2-1 spec inactive | KCNK9 uninduced 30%
CC(NC(=O)C1CCC(C(C)(C)C)CC1)C(c1ccccc1)N1CCOCC1 (configuration not stated)	none | KCNK9 inh conf inactive | Kir2-1 spec inactive | KCNK9 uninduced inactive
O=[N+]([O-])c1ccc(Cc2ccccn2)c([N+](=O)[O-])c1	none
Cc1ccc2cc(CN(Cc3ccc(F)cc3)Cc3nnnn3C3CCCC3)c(=O)[nH]c2c1	none
Cc1ccc(CSCc2ccc(C(=O)NCCC(C)C)o2)cc1	none | KCNK9 inh conf inactive | Kir2-1 spec inactive | KCNK9 uninduced inactive
COc1cccc(-c2nn(-c3ccccc3)cc2C(=O)O)c1	none
COCC1CCN(C(=O)c2cc(COc3ccc(F)cc3F)on2)C1 (configuration not stated)	none
Cc1cccc(OCCn2c(=S)[nH]c3ccccc32)c1	none
Clc1ccc(OCCOCCN2CCCCC2)c(Br)c1	none
CC(OC(=O)c1nn(C)c(=O)c2ccccc12)C(=O)NCc1ccc2c(c1)OCO2 (configuration not stated)	none
CC(C)S(=O)(=O)c1nsc2nc(=O)c(/C=C3\C=Nc4ccccc43)c(N)n12	none | KCNK9 inh conf inactive | Kir2-1 spec inactive | KCNK9 uninduced inactive
COc1cccc(CN(C)C(c2ccccc2)c2ccccc2)c1OC	KCNK9 inh -8.2 | KCNK9 inh conf inactive | Kir2-1 spec inactive | KCNK9 uninduced inactive
CCC(C)(C)C1CCc2c(sc(NC(=O)c3ccccc3C(=O)O)c2C#N)C1 (configuration not stated)	hERG rescue 15, KCNQ1 act 9 | KCNK9 inh conf inactive | Kir2-1 spec inactive | KCNK9 uninduced inactive
OCCN1CCN(CCOc2cccc(Cl)c2)CC1	none | KCNK9 inh conf inactive | Kir2-1 spec inactive | KCNK9 uninduced inactive
CCOc1ccc(-c2nc(C#N)c(N3CCCCCC3)o2)cc1	KCNK9 inh -8.6 | KCNK9 inh conf 50% | Kir2-1 spec inactive | KCNK9 uninduced 40%
COc1ccc(NC(=O)C2CCC(=O)N2S(=O)(=O)c2ccc(C)cc2)cc1Cl (configuration not stated)	none
Cc1ccc2[nH]nc(C(=O)N3CCCC(C(=O)c4ccc(Cl)cc4)C3)c2c1 (configuration not stated)	none | KCNK9 inh conf inactive | Kir2-1 spec inactive | KCNK9 uninduced inactive
CC(O)CNCc1ccc(-c2ccccc2)cc1 (configuration not stated)	none
